# Test results from PubChem BioAssay.
# Calls of active or inactive are those of the source.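 How the source made its calls, unless noted: active means viability loss from added drug above about 55%, and viability with drug at most 40%, in both replicates (limit read from the data, passing the limit was not always enough); inconclusive means both conditions met in only one replicate; inactive means neither replicate meets both conditions.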
# Columns and labels:
# [1] = Her2 expression decrease, cell viability multiplex – SKBR3 breast tumor cells, AlphaScreen, ATP viability, primary screen (AID 461;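 active means Her2 level under about 52% in both replicate screens, with viability over 70% of control, limit read from the data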;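 on Her2 level: lower value means less Her2 protein in the cells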;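 on viability: percent of carrier control wells set as 100% viability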); conditions: SKBR3 Her2 protein level, 18-24 h, measured here: SKBR3 viability, ATP luminescence, at 10 µM
# [2] = biological target: Receptor tyrosine-protein kinase erbB-2 (Homo sapiens) (UniProt P04626); assay: as above; conditions: 18-24 h, at 10 µM, stronger effect = lower value
# [3] = reduced viability of SK-BR-3 breast cancer cells – cell-based, 24 h, human, pilot screen (AID 572;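 active means viability at or below 10% of carrier control in both of two separate runs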;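 further: compound exposure lasted between 18 and 24 h rather than exactly 24 h; 100% = carrier-treated control wells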); conditions: SK-BR-3 viability, CellTiter-Glo luminescence, at 10 µM, stronger effect = lower value
# [4] = HUVEC growth inhibition – cell-based, human, primary screen (AID 575;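 active means viability at or below 30% in both replicate assays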;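 further: 100% = median of untreated cell wells with 0.1% DMSO on each plate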); conditions: HUVEC proliferation, CellTiter-Glo luminescence, 72 h; at 10 µM; stronger effect = lower value
# Outline: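 Assay system: Primary human umbilical vein endothelial cells | Quantity: 1250 cells per well | Medium: Supplemented EBM, 2% fetal bovine serum | Detection: CellTiter-Glo luminescence measuring cellular ATP | Read-out: % viability vs DMSO wells | Plate: Collagen-coated 384-well format | Times: 72 h exposure, 37 °C, 5% CO2, 30 min RT equilibration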
# [5] = H69AR cell proliferation blockers – human, duplicate replicates, primary screen (AID 580;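 active means viability at or under a set limit in both replicates, limit being median viability minus 3 SD, cut at about 48% in these data, passing the limit was not always enough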;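 further: 100% = mean luminescence of untreated wells and 0% = no signal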); conditions: H69AR lung tumor cells viability, ATP luminescence, 72 h; at 10 µM; stronger effect = lower value
# [6] = MRP1 drug-resistance reversers in H69AR cells – cell-based, doxorubicin co-treatment, pilot screen (AID 601); conditions: CellTiter-Glo, 72 h, at 10 µM; for differential viability (reversal): stronger effect = higher value
# [7] = yeast transport mutant growth inhibition pilot in 384-well plates, post-Golgi transport modulator project (AID 636; in the data active means inhibition above about 31%); conditions: absorbance 615 nm, about 18 h, stronger effect = higher value
# [8] = growth suppression of yeast trafficking mutant, preliminary HTS, modulators of trafficking downstream of Golgi apparatus project, 1536-format plate, OD 615 nm (AID 637; in the data active means inhibition above about 30%); conditions: yeast transport mutant growth, absorbance 615 nm, 18 h; stronger effect = higher value
# [9] = H69AR cells + 2 uM doxorubicin, measured here: viability with 2 uM doxorubicin, stronger effect = lower value
# [10] = H69AR cells, compound alone cytotoxicity
# Receptor tyrosine-protein kinase erbB-2 (Homo sapiens), sequence (P04626 whole entry, looked up): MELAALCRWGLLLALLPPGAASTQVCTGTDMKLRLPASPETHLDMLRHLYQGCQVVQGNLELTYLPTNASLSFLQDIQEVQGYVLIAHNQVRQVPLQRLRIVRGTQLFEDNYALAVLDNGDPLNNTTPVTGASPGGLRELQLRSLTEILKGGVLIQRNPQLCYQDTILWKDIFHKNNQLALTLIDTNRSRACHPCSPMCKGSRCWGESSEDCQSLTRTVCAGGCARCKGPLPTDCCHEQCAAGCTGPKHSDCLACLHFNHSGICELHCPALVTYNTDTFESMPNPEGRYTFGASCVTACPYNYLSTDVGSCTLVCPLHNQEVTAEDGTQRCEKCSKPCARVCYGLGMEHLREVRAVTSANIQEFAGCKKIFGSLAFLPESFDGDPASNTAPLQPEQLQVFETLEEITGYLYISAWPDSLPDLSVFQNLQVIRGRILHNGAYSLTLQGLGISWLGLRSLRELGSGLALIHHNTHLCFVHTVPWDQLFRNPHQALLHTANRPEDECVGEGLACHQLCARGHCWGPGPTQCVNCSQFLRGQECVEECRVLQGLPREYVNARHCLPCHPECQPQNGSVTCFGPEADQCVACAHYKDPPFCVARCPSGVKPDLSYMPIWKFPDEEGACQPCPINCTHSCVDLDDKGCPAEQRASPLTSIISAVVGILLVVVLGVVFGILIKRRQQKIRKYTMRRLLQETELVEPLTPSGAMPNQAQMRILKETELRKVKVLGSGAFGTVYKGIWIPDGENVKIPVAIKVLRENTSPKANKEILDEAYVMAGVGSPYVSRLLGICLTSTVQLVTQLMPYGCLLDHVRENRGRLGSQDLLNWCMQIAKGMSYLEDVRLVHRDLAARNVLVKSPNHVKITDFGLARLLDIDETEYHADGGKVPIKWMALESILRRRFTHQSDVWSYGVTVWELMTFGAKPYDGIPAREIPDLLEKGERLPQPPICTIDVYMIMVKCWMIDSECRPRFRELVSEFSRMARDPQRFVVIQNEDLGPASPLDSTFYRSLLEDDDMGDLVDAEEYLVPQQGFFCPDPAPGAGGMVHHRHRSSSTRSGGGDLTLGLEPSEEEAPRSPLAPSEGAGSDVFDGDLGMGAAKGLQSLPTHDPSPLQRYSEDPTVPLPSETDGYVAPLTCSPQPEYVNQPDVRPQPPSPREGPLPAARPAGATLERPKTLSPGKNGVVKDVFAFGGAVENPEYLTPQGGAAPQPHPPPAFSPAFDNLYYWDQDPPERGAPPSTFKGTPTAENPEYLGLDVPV
SMILES,viability [1] [%],Her2 level [2],viability [3],viability [4],viability [5],differential viability (reversal) ([6]; H69AR cells + 2 uM doxorubicin),"viability [6, 9] [%]","viability [6, 10] [%]",inhibition [7],inhibition [8]
O=C(NC12CC3CC(CC(C3)C1)C2)C1CCCN1C(=O)NC1CCCCC1 (stereo not given),102,113% (inactive),102% (inactive),108% (inactive),92.6% (inactive),16.5% (inactive),76.2,92.6,-6.62% (inactive),1.5% (inactive)
Cc1ccccc1CSCC(=O)c1c(N)n(C)c(=O)n(C)c1=O,86.5,86.5% (inactive),86.5% (inactive),106% (inactive),93.5% (inactive),-2.12% (inactive),95.6,93.5,-2.37% (inactive),-2.22% (inactive)
NCCN1CCN(CCN)CC1,106,77% (inactive),106% (inactive),84.6% (inactive),93.7% (inactive),12.2% (inactive),81.4,93.7,-3.87% (inactive),2.38% (inactive)
CCCn1c(=O)c2ccccc2n2c(SCc3cc(=O)n4ccsc4n3)nnc12,79.5,90.5% (inactive),79.5% (inactive),104% (inactive),82.1% (inactive),14.6% (inactive),67.6,82.1,-1.18% (inactive),-12.1% (inactive)
Cc1ncoc1C(=O)Nc1cccc(Cl)c1C,104,114% (inactive),104% (inactive),113% (inactive),101% (inactive),15.6% (inactive),85.1,101,-3.78% (inactive),0.33% (inactive)
Cc1nn(C)c(C)c1CNC(=O)c1cc2n(n1)C(C(F)(F)F)CC(c1cccs1)N2 (stereo not given),89.5,83% (inactive),89.5% (inactive),107% (inactive),112% (inactive),18.2% (inactive),93.9,112,0.41% (inactive),0.32% (inactive)
COc1ccc(C2(CN(C(C)=O)C(C)=O)CCCC2)cc1OC,89.5,93% (inactive),89.5% (inactive),114% (inactive),90.4% (inactive),1.69% (inactive),88.7,90.4,-4.8% (inactive),-4.92% (inactive)
CCc1c(C(=O)N2CCOCC2)csc1C,120,154% (inactive),120% (inactive),101% (inactive),106% (inactive),20.8% (inactive),84.9,106,-3.95% (inactive),-8.33% (inactive)
Cc1ccc(-c2cc(C(F)(F)F)n3ncc(C(=O)O)c3n2)cc1,91,90.5% (inactive),91% (inactive),113% (inactive),99.7% (inactive),7.33% (inactive),92.4,99.7,-7.87% (inactive),0.48% (inactive)
O=C(C1CCCN(S(=O)(=O)c2cnc[nH]2)C1)N1CC(=O)N(CCc2ccccc2)C(=O)C1 (stereo not given),93.5,92% (inactive),93.5% (inactive),105% (inactive),95% (inactive),-4.7% (inactive),99.7,95,-0.8% (inactive),21.6% (inactive)
COc1cccc(N2CCN(Cc3cccnc3)CC2)c1,81.5,97.5% (inactive),81.5% (inactive),93% (inactive),87.8% (inactive),-7.62% (inactive),95.4,87.8,-0.38% (inactive),3.33% (inactive)
C=CCOc1ccc(C2C(C(=O)c3ccco3)=C(O)C(=O)N2Cc2cccnc2)cc1 (stereo not given),108,89.5% (inactive),108% (inactive),119% (inactive),90.9% (inactive),2.87% (inactive),88,90.9,-1.71% (inactive),8.69% (inactive)
CCOC(=O)c1[nH]c2ccc(OC)cc2c1NC(=O)CCN1CCC(C)CC1,101,94.5% (inactive),101% (inactive),94.1% (inactive),96.8% (inactive),-0.37% (inactive),97.2,96.8,-3.12% (inactive),-8.73% (inactive)
FC(F)(F)c1nnc2sc(-c3cccs3)nn12,102,86.5% (inactive),102% (inactive),93.9% (inactive),113% (inactive),19.7% (inactive),93,113,-7.43% (inactive),4.6% (inactive)
C=CCOC(=O)CCC(=O)Nc1cc(OC)nc(OC)n1,112,112% (inactive),112% (inactive),92.1% (inactive),90.8% (inactive),0.705% (inactive),90.1,90.8,-3.07% (inactive),8.73% (inactive)
CN1C(=O)NC(NC(=O)C2CCCCC2)(C(F)(F)F)C1=O (stereo not given),93,85% (inactive),93% (inactive),98.7% (inactive),106% (inactive),6.06% (inactive),99.8,106,-0.92% (inactive),-0.65% (inactive)
C=C(C)Cn1c(SCC)nc2ccccc2c1=O,93,97.5% (inactive),93% (inactive),104% (inactive),85.6% (inactive),-3% (inactive),88.6,85.6,-5.39% (inactive),-3.27% (inactive)
CCOc1ccc(OCc2ccc(C(=O)Nc3cccc(C)n3)o2)cc1,101,85% (inactive),101% (inactive),84.1% (inactive),93.4% (inactive),6.08% (inactive),87.3,93.4,-1.58% (inactive),-1.61% (inactive)
CCc1nnc2sc(-c3cc(-c4ccccc4)nc4ccccc34)nn12,71,65% (inactive),71% (inactive),75.5% (inactive),86.9% (inactive),-0.185% (inactive),87.1,86.9,-1.82% (inactive),1% (inactive)
COCCCNS(=O)(=O)c1ccc2c(c1)CCN2C(C)=O,97,99% (inactive),97% (inactive),102% (inactive),87.1% (inactive),-17.4% (inactive),105,87.1,-0.13% (inactive),-0.32% (inactive)
O=C(CNS(=O)(=O)c1ccc(Br)s1)N1CCCC1,118,115% (inactive),118% (inactive),98.7% (inactive),99.9% (inactive),9.79% (inactive),90.1,99.9,-2.11% (inactive),6.89% (inactive)
Cc1cccc(C(OC(=O)c2ccco2)C(=O)NCc2ccccc2)n1 (stereo not given),102,90% (inactive),102% (inactive),86.6% (inactive),96.1% (inactive),7.79% (inactive),88.3,96.1,-2.03% (inactive),-1.64% (inactive)
CCCC(=O)Nc1nnc(Sc2ccc(N(C)C)cc2)s1,100,90% (inactive),100% (inactive),80.3% (inactive),101% (inactive),15.3% (inactive),85.4,101,-5.2% (inactive),-8.73% (inactive)
CCOC(=O)N1CCN(C(=O)CN(c2ccc(C)cc2)S(=O)(=O)c2c(C)noc2C)CC1,81.5,94% (inactive),81.5% (inactive),106% (inactive),86.1% (inactive),-0.005% (inactive),86.1,86.1,-4.73% (inactive),6.51% (inactive)
Cc1cc2c(s1)c1cnn(CC(=O)NCCc3ccccc3)c(=O)c1n2C,120,98.5% (inactive),120% (inactive),118% (inactive),87.1% (inactive),5.06% (inactive),82,87.1,-5.81% (inactive),-3.5% (inactive)
COc1cccc(-c2cc(C(=O)Nc3cc(OC)c(OC)c(OC)c3)no2)c1,106,99.5% (inactive),106% (inactive),57.5% (inactive),16.6% (active),-72% (inactive),88.6,16.6,-4.59% (inactive),-3.11% (inactive)
CCOC(=O)c1ccc(-c2c(C(=O)OCC)oc3cc(O)c(CC)cc3c2=O)o1,96.5,88.5% (inactive),96.5% (inactive),76.6% (inactive),83.3% (inactive),-19.3% (inactive),103,83.3,-3.42% (inactive),11.6% (inactive)
CCCCOC(=O)n1c(SCC(=O)N(CC)CC)nc2ccccc21,86,97.5% (inactive),86% (inactive),81.8% (inactive),91.4% (inactive),1.75% (inactive),89.6,91.4,-1.82% (inactive),-4.29% (inactive)
